Screens from PubChem BioAssay.
Compounds with a hit are over-represented: about 3.1% of the library has one in this group of screens.
MBD2 DNA inh: blocks human MBD2 binding to methylated DNA | 0.31% of 370,000 active | inhibition, % at 4.4 µM | TR-FRET, MBD2 binding to methylated oligonucleotide; in the data active = inhibition above about 13%
PRMT1 FP inh: inhibitors of human PRMT1. Q99873. 1.3% of 370,000 active. inhibition, % at 2.79 µM. recombinant PRMT1, activity-based probe fluorescence polarization. AID 652257;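 active = inhibition above about 21% made by adding two undisclosed values, limit read from the data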
Target sequence (Q99873 whole entry, looked up): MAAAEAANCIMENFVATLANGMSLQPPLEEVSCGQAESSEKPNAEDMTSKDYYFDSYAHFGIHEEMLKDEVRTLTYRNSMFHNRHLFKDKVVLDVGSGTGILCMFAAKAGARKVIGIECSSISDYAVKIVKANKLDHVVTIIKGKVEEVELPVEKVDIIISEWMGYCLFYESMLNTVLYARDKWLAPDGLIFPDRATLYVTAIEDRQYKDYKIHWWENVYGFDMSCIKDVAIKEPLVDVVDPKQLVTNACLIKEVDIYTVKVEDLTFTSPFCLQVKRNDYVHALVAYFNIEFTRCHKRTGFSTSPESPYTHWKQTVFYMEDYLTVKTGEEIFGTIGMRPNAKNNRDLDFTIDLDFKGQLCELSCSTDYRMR
LEDGF integ inh: blocks HIV-1 LEDGF/p75-dependent DNA integration; TR-FRET IN-LEDGF/p75 DNA integration, Eu/Cy5; inhibition, % at 3.7 µM; 0.64% of 370,000 active; AID 743269;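 active = inhibition above the screen-wide mean plus 3 SD, cut at about 13% in these data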;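 also: signal is the Cy5 over europium emission ratio at 671 and 618 nm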
ABHD5-PLIN5 inh: inhibitors of human ABHD5-perilipin-5 interaction; Split G. princeps luciferase complementation, luminescence, 4 h; inhibition, % at 4 µM; 0.78% of 360,000 active;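 active = inhibition above the mean inhibition across every tested compound plus 3 SD, cut at about 22% in these data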
UHRF1 binding: UHRF1 methyl-DNA binding inhibition; UHRF1 binding to methylated oligo, TR-FRET; AID 687016; inhibition, % at 4.4 µM; 0.75% of 370,000 active; in the data active = inhibition above about 21%;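 also: UHRF1 SRA domain binding a hemimethylated CpG hairpin DNA probe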
RBBP9 inh: inhibitors of human serine hydrolase RBBP9 | recombinant RBBP9, FP-Rh probe fluorescence polarization | O75884 | inhibition, % at 7.94 µM | 0.2% of 220,000 active;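 active = inhibition above the campaign mean of all tested compounds plus 3 SD, cut at about 14% in these data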
Target sequence (O75884 whole entry, looked up): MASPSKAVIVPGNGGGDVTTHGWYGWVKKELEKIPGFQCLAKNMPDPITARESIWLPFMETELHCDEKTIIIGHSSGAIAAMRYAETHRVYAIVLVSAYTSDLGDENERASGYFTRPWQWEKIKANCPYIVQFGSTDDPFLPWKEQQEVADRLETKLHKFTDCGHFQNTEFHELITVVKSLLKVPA
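Measured by – fluorescence polarization · Test system – RBBP9 protein · Input – 2.5 µM RBBP9 dispensing solution, before mixing · Measure – percent inhibition from mP, scaled between DMSO and no-protein wells · Benchmarks – DMSO-treated enzyme wells and wells lacking RBBP9 · Times – preincubation 30 min plus labeling 45 min at 25 °C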
Numbers stand for hits.

For Cc1cc(C(=O)NCc2ccco2)on1 the results were MBD2 DNA inh inactive, PRMT1 FP inh 24, LEDGF integ inh inactive, ABHD5-PLIN5 inh inactive, UHRF1 binding inactive and RBBP9 inh inactive.
For CCc1noc(C)c1C(=O)N1CCN(CC(=O)OC)CC1 the results were MBD2 DNA inh inactive, PRMT1 FP inh inactive, LEDGF integ inh inactive and UHRF1 binding inactive.
For N/C(=N\N=Cc1ccc2c(c1)OCO2)NN=Cc1ccc2c(c1)OCO2 the results were MBD2 DNA inh inactive, PRMT1 FP inh inactive, LEDGF integ inh 43.0, ABHD5-PLIN5 inh inactive and UHRF1 binding inactive.
Screening CC(=O)NC1(C(F)(F)F)N=C(c2ccccc2)NC1=O (configuration not stated) returned MBD2 DNA inh inactive, PRMT1 FP inh inactive, LEDGF integ inh inactive, ABHD5-PLIN5 inh inactive, UHRF1 binding 23 and RBBP9 inh inactive.
Cc1ccc2c(c1)/C(=C/c1ccccc1)C(=O)N2 was read as MBD2 DNA inh inactive, PRMT1 FP inh inactive, LEDGF integ inh inactive, ABHD5-PLIN5 inh 23 and UHRF1 binding inactive.
CC(=O)NC(Cc1ccccc1C)C(=O)NC1CCN(c2c3c(nc4ncnn24)CCC3)CC1 (configuration not stated) was read as MBD2 DNA inh inactive, PRMT1 FP inh inactive, LEDGF integ inh inactive and UHRF1 binding 39.2.
CN1C(=S)N(c2cccnc2)C(=O)/C1=C\c1ccc(N(C)C)cc1 was read as MBD2 DNA inh inactive, PRMT1 FP inh inactive, LEDGF integ inh inactive, ABHD5-PLIN5 inh inactive, UHRF1 binding 42.7 and RBBP9 inh inactive.
For CCOC(=O)[C@@]12CCCC=C1N(CCc1ccc(Cl)cc1)C(=O)[C@H]2CC(=O)NCC1CCCCC1 the results were MBD2 DNA inh inactive, PRMT1 FP inh inactive, LEDGF integ inh inactive and UHRF1 binding inactive.
For CN(C)c1ccc(/C=N\NC(=O)c2cccc(S(=O)(=O)N(C)C)c2)cc1 the results were MBD2 DNA inh inactive, PRMT1 FP inh inactive, LEDGF integ inh inactive and UHRF1 binding inactive.
For O=C(NCCc1ccccc1)c1ccc(NC(=O)C2CC2)cc1 the results were MBD2 DNA inh inactive, PRMT1 FP inh inactive, LEDGF integ inh inactive, ABHD5-PLIN5 inh inactive and UHRF1 binding inactive.
`Clc1cccc(Cl)c1CSc1nnc2ccccn12` gave MBD2 DNA inh inactive, PRMT1 FP inh inactive, LEDGF integ inh inactive, ABHD5-PLIN5 inh inactive, UHRF1 binding inactive and RBBP9 inh inactive.
For O=[N+]([O-])/C=C/c1c(OCc2ccccc2)ccc2ccccc12 the results were ABHD5-PLIN5 inh 83.9 and RBBP9 inh inactive.
`COc1ccc(OC(=O)N2CCOCC2)cc1` gave MBD2 DNA inh inactive, PRMT1 FP inh inactive, LEDGF integ inh inactive, ABHD5-PLIN5 inh inactive and UHRF1 binding inactive.
Screening CCCCN(C(=O)c1cccc(-c2ccc(OC(C)=O)cc2)c1)c1c(N)n(CCC)c(=O)[nH]c1=O returned MBD2 DNA inh inactive, PRMT1 FP inh inactive, LEDGF integ inh inactive, ABHD5-PLIN5 inh inactive and UHRF1 binding 73.
Screening COc1ccccc1C(CNC(=O)c1cccc(S(=O)(=O)N2c3ccccc3CC2C)c1)N(C)C (configuration not stated) returned MBD2 DNA inh inactive, PRMT1 FP inh inactive, LEDGF integ inh inactive, ABHD5-PLIN5 inh 23.1 and UHRF1 binding inactive.
Screening CCOC(=O)C1=C(Cc2ccc(F)cc2)C(=O)c2ccccc2C1=O returned MBD2 DNA inh inactive, PRMT1 FP inh 79, LEDGF integ inh inactive, ABHD5-PLIN5 inh 47, UHRF1 binding inactive and RBBP9 inh inactive.
`CC(=O)Nc1sc2c(c1-c1nc3ccccc3s1)CCN(C(C)C)C2` gave ABHD5-PLIN5 inh inactive and RBBP9 inh inactive.
Screening O=C(Nc1ccccc1)Nc1c(F)cccc1F returned MBD2 DNA inh inactive, PRMT1 FP inh inactive, LEDGF integ inh inactive, ABHD5-PLIN5 inh inactive, UHRF1 binding inactive and RBBP9 inh inactive.
For COC(=O)C1SCC2C(=O)N(Cc3ccc(F)cc3)CC(=O)N21 (configuration not stated) the results were MBD2 DNA inh inactive, PRMT1 FP inh inactive, LEDGF integ inh inactive, ABHD5-PLIN5 inh inactive, UHRF1 binding 21 and RBBP9 inh inactive.
S=C(NCc1cccc(Cl)c1)OC1CCC12CCC(c1ccccc1)CC2 (configuration not stated) was read as MBD2 DNA inh inactive, PRMT1 FP inh inactive, LEDGF integ inh inactive and UHRF1 binding inactive.
Screening CCOC(=O)CC[C@H]1CC[C@]2(CCCN(C(=O)c3cccnc3)C2)O1 returned MBD2 DNA inh inactive, PRMT1 FP inh inactive, LEDGF integ inh inactive and UHRF1 binding inactive.
For Cc1cccc(OCCCn2c(=O)oc3ccc(C)cc32)c1 the results were MBD2 DNA inh inactive, PRMT1 FP inh inactive, LEDGF integ inh inactive, ABHD5-PLIN5 inh inactive, UHRF1 binding 25 and RBBP9 inh inactive.
Screening CCOc1ccccc1CNC(=O)c1nn(C)c2c1CS(=O)(=O)c1ccccc1-2 returned MBD2 DNA inh inactive, PRMT1 FP inh inactive, LEDGF integ inh inactive, ABHD5-PLIN5 inh inactive and UHRF1 binding 26.
`CCOC(=O)c1ccc(NC(=O)Cn2ncc(Cl)c(Cl)c2=O)cc1` gave MBD2 DNA inh inactive, PRMT1 FP inh 24.5, LEDGF integ inh inactive, ABHD5-PLIN5 inh inactive, UHRF1 binding inactive and RBBP9 inh inactive.
`CN(C)c1ccc(N=Cc2nc(-c3ccccc3)oc2O)cc1` gave MBD2 DNA inh inactive, PRMT1 FP inh inactive, LEDGF integ inh inactive, ABHD5-PLIN5 inh inactive, UHRF1 binding inactive and RBBP9 inh inactive.
Cc1cc(C)c(Nc2cc(S(=O)(=O)O)c(N)c3c2C(=O)c2ccccc2C3=O)c(C)c1 was read as MBD2 DNA inh inactive, PRMT1 FP inh inactive, LEDGF integ inh inactive, ABHD5-PLIN5 inh inactive, UHRF1 binding 22.8 and RBBP9 inh inactive.
CC(C)c1nnc(NC(=O)CCC2CCCCC2)s1 was read as MBD2 DNA inh inactive, PRMT1 FP inh inactive, LEDGF integ inh inactive, ABHD5-PLIN5 inh inactive and UHRF1 binding inactive.
Cc1ccc(NS(=O)(=O)c2cc(C(=O)NCc3ccncc3)ccc2C)cc1 was read as MBD2 DNA inh inactive, PRMT1 FP inh inactive, LEDGF integ inh inactive, ABHD5-PLIN5 inh inactive and UHRF1 binding inactive.
